From ChEMBL document CHEMBL1944636, “Inhibition of hepatitis C virus NS5B polymerase by S-trityl-L-cysteine derivatives” (Eur J Med Chem, 2012)
Active and inactive are the calls of the source. The calls are words filed in the database; no cut-off is given here.

Assays:
Hepatitis C virus [1] = test: Inhibition of HCV genotype 1b recombinant N-His-tagged NS5B Cdelta21 polymerase expressed in Escherichia coli DH5alpha using [alpha-32P]UTP at 100 uM after 60 mins by liquid scintillation counting; parameters: species or system Hepatitis C virus subtype 1b; conditions: for inhibition at 100 µM: DH5-alpha, 1 h
Method in brief: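 Primer-dependent elongation with 100 ng NS5BCΔ21 in 20 mM Tris-HCl pH 7.0, 100 mM NaCl, 100 mM Na-glutamate, 1 mM MnCl₂, 0.25 μM polyrA/U₁₂, 20 μM UTP plus [α-³²P]UTP. Compound at 100 μM, 60 min at 30 °C. TCA/pyrophosphate stop, GF-B filter capture, scintillation counting. Percent of DMSO control, at least two independent measurements in duplicate.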

Hepatitis C virus [2] = test: Inhibition of HCV genotype 1b recombinant N-His-tagged NS5B Cdelta21 polymerase expressed in Escherichia coli DH5alpha using [alpha-32P]UTP after 60 mins by liquid scintillation counting; parameters: species or system Hepatitis C virus subtype 1b; conditions: DH5-alpha, 1 h
Method in brief: (§1)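 NS5BCΔ21 (genotype 1b, N-His, from E. coli DH5α, Ni-NTA purified), 100 ng, elongates polyrA/U₁₂ with 20 μM UTP/[α-³²P]UTP and 1 mM MnCl₂ at pH 7.0, 60 min at 30 °C. Counted on filters by scintillation. IC50 from nonlinear fits of 8–12 concentrations in duplicate, two independent experiments.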

[3] = Inhibition of HCV NS5B polymerase; parameters: species or system Hepacivirus hominis; method in brief: as §1
[4] = Cytotoxicity against human HuH7 cells assessed as cell viability at 100 uM after 42 hrs by MTS assay; format: cell-based, Huh-7; conditions: read-out: Activity
Method in brief: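 Viability of Huh7/Rep-Feo1b replicon cells was measured by colorimetric MTS read-out after 42 h with 100 μM compound. Cells were seeded at 1 × 10⁴/well, DMSO was 1.0% final, and culture was at 37 °C, 5% CO2. Values relative to DMSO controls, three independent experiments in duplicate.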

Hepatitis C virus [5] = test: Antiviral activity against HCV genotype 1b infected in human HuH7/Rep-Feo1b cells assessed as inhibition of viral replication at 100 uM after 42 hrs by luciferase reporter gene assay; format: functional, Hepacivirus hominis; conditions: Huh-7, 42 h
Method in brief: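 Huh7/Rep-Feo1b replicon cells (DMEM, 10% FCS, 0.5 mg/mL G418, 37 °C, 5% CO2) seeded at 1 × 10⁴/well and exposed to 100 μM compound or DMSO for 42 h, 1.0% DMSO final. Replication was read as firefly luciferase signal relative to DMSO controls. Mean of three independent experiments in duplicate.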

[6] = Cytotoxicity against hamster BHK cells assessed as cell viability at 100 uM after 42 hrs by luciferase reporter gene assay; format: cell-based, Mesocricetus auratus; conditions: read-out: Activity
Method in brief: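 BHK-NS5B-FRLuc reporter cells (DMEM, 10% FBS, 1 mg/mL G418, 10 μg/mL blasticidin) were plated at 1 × 10⁴/well with 100 μM compound or 1% DMSO for 42 h. Viability was taken as firefly luciferase level versus DMSO controls using Dual-Glo read-out. Three independent experiments in duplicate.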

Hepatitis C virus [7] = test: Inhibition of HCV genotype 1b NS5B polymerase expressed in BHK cells at 100 uM after 42 hrs by luciferase reporter gene assay; parameters: species or system Hepatitis C virus subtype 1b
Method in brief: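 Intracellular NS5B RdRp activity was read in BHK-NS5B-FRLuc reporter cells, 1 × 10⁴/well, treated 42 h with 100 μM compound or 1% DMSO at 37 °C, 5% CO2. Dual-Glo luciferase read-out; inhibition is percent reduction of Renilla-to-firefly luminescence ratio against DMSO controls. Three independent experiments in duplicate.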

Compound `CC(C)c1ccc(C(SC[C@H](N)C(=O)O)(c2ccccc2)c2ccccc2)cc1` has an inhibition at 100 µM (Hepatitis C virus [1]) of 31.2%.

With `Cc1ccc(C(SC[C@H](N)C(=O)O)(c2ccccc2)c2ccccc2)cc1` the inhibition at 100 µM (Hepatitis C virus [1]) was 23.1%.

With `N[C@@H](CSC(c1ccccc1)(c1ccccc1)c1ccc(C2CCCCC2)cc1)C(=O)O` the inhibition at 100 µM (Hepatitis C virus [1]) was 20.5%.

`CCCOc1ccc(C(SC[C@H](N)C(=O)O)(c2ccccc2)c2ccccc2)cc1` showed an inhibition at 100 µM (Hepatitis C virus [1]) of 14%.

`CC(C)(C)c1ccc(C(SC[C@H](N)C(=O)O)(c2ccccc2)c2ccccc2)cc1` gave an inhibition at 100 µM (Hepatitis C virus [1]) of 22.6%.

For `N[C@@H](CSC(c1ccccc1)(c1ccccc1)c1ccc(Cl)cc1)C(=O)O`, the inhibition at 100 µM (Hepatitis C virus [1]) was 28.3%.

`CCC(CC)C(SC[C@H](N)C(=O)O)(c1ccccc1)c1ccccc1` showed an inhibition at 100 µM (Hepatitis C virus [1]) of 33.1%.

`CSc1ccc(C(SCCN)(c2ccccc2)c2ccccc2)cc1` showed an inhibition at 100 µM (Hepatitis C virus [1]) of 24%.

Work on `NCCSC(c1ccccc1)(c1ccccc1)c1ccc2ccccc2c1` yielded an inhibition at 100 µM (Hepatitis C virus [1]) of 33.3%.

For `N[C@@H](CSC(c1ccccc1)(c1ccccc1)c1ccc2ccccc2c1)C(=O)O`, the inhibition at 100 µM (Hepatitis C virus [1]) was 14.7%.

Work on `CCCC(SC[C@H](N)C(=O)O)(c1ccccc1)c1ccccc1` yielded an inhibition at 100 µM (Hepatitis C virus [1]) of 19.1%.

Work on `N[C@@H](CSC(c1ccccc1)(c1ccccc1)c1ccc(C(=O)O)cc1)C(=O)O` yielded an inhibition at 100 µM (Hepatitis C virus [1]) of 30.9%.

`N[C@@H](CSC(c1ccccc1)(c1ccccc1)c1ccc(Br)cc1)C(=O)O` showed an inhibition at 100 µM (Hepatitis C virus [1]) of 20.2%.

Compound `N[C@@H](CSC(c1ccccc1)(c1ccccc1)c1ccc(C(F)(F)F)cc1)C(=O)O` has an inhibition at 100 µM (Hepatitis C virus [1]) of 43.5%.

For `CN(C)[C@@H](CSC(c1ccccc1)(c1ccccc1)c1ccccc1)C(=O)O`, the inhibition at 100 µM (Hepatitis C virus [1]) was 17.2%.

`CCCCc1ccc(C(SC[C@H](N)C(=O)O)(c2ccccc2)c2ccccc2)cc1` showed an inhibition at 100 µM (Hepatitis C virus [1]) of 60% and an IC50 (Hepatitis C virus [2]) of 39.7 µM.

In the case of `CCCc1ccc(C(SCCN)(c2ccccc2)c2ccccc2)cc1`, the inhibition at 100 µM (Hepatitis C virus [1]) is reported as 27.4%.

For `N[C@@H](CSC1(c2ccc(Cl)cc2)c2ccccc2-c2ccccc21)C(=O)O`, the pIC50 [3] was 4.33.

`N[C@H](CSC(c1ccccc1)(c1ccccc1)c1ccccc1)C(=O)O` gave an inhibition at 100 µM (Hepatitis C virus [1]) of 17%.

`CC(C)(SC(c1ccccc1)(c1ccccc1)c1ccccc1)[C@@H](N)C(=O)O` showed a viability at 42 h, 100 µM [4] of 72.6%, an inhibition at 100 µM (Hepatitis C virus [5]) of 89.5% and an inhibition at 100 µM (Hepatitis C virus [1]) of 82.8%. The viability at 42 h, 100 µM [6] was 100%, the IC50 (Hepatitis C virus [2]) was 22.3 µM and the inhibition at 100 µM (Hepatitis C virus [7]) was 85.4%.

`CCC(C)C(SC[C@H](N)C(=O)O)(c1ccccc1)c1ccccc1` (stereo partly drawn) gave an inhibition at 100 µM (Hepatitis C virus [1]) of 34%.

`NCCSC(c1ccccc1)(c1ccccc1)c1ccc(I)cc1` showed an inhibition at 100 µM (Hepatitis C virus [1]) of 36.7%.

Work on `CC(C)(SC(c1ccccc1)(c1ccccc1)c1ccccc1)[C@H](N)C(=O)O` yielded a viability at 42 h, 100 µM [4] of 74.1%, an inhibition at 100 µM (Hepatitis C virus [5]) of 91.2% and an inhibition at 100 µM (Hepatitis C virus [1]) of 76.7%. The viability at 42 h, 100 µM [6] was 100%, the IC50 (Hepatitis C virus [2]) was 24.6 µM and the inhibition at 100 µM (Hepatitis C virus [7]) was 84.3%.

`CCc1ccc(C(SCCN)(c2ccccc2)c2ccccc2)cc1` showed an inhibition at 100 µM (Hepatitis C virus [1]) of 28.7%.

Work on `CCCCc1ccc(C(SC(C)(C)[C@H](N)C(=O)O)(c2ccccc2)c2ccccc2)cc1` yielded an inhibition at 100 µM (Hepatitis C virus [1]) of 22%.

With `N[C@@H](CSC(c1ccccc1)(c1ccccc1)c1ccc(-c2ccccc2)cc1)C(=O)O` the inhibition at 100 µM (Hepatitis C virus [1]) was 22.4%.

For `CCCOc1ccc(C(SC(C)(C)[C@H](N)C(=O)O)(c2ccccc2)c2ccccc2)cc1`, the inhibition (Hepatitis C virus [1]; Hepatitis C virus subtype 1b) was “inactive”.

In the case of `CSc1ccc(C(SC[C@H](N)C(=O)O)(c2ccccc2)c2ccccc2)cc1`, the inhibition at 100 µM (Hepatitis C virus [1]) is reported as 44.3%.

Work on `CCCCCc1ccc(C(SC[C@H](N)C(=O)O)(c2ccccc2)c2ccccc2)cc1` yielded an inhibition at 100 µM (Hepatitis C virus [1]) of 28.3%.

Compound `CCCCCCc1ccc(C(SC[C@H](N)C(=O)O)(c2ccccc2)c2ccccc2)cc1` has an inhibition at 100 µM (Hepatitis C virus [1]) of 16.1%.

For `NCCSC(c1ccccc1)(c1ccccc1)c1ccc(-c2ccccc2)cc1`, the inhibition at 100 µM (Hepatitis C virus [1]) was 36%.

In the case of `N[C@@H](CSC(c1ccccc1)(c1ccccc1)c1cccs1)C(=O)O`, the inhibition at 100 µM (Hepatitis C virus [1]) is reported as 23.4%.

For `N[C@@H](CSC(c1ccccc1)(c1ccccc1)c1ccccc1)C(=O)O` [S-TRITYL-L-CYSTEINE], the inhibition at 100 µM (Hepatitis C virus [1]) was 12.6%.

`CCCc1ccc(C(SC[C@H](N)C(=O)O)(c2ccccc2)c2ccccc2)cc1` gave an inhibition at 100 µM (Hepatitis C virus [1]) of 36.9%.

`Cc1ccc(C(SCCN)(c2ccccc2)c2ccccc2)cc1` showed an inhibition at 100 µM (Hepatitis C virus [1]) of 31.7%.

`CCc1ccc(C(SC[C@H](N)C(=O)O)(c2ccccc2)c2ccccc2)cc1` showed an inhibition at 100 µM (Hepatitis C virus [1]) of 36.8%.

`CC(C)C(SC[C@H](N)C(=O)O)(c1ccccc1)c1ccccc1` gave an inhibition at 100 µM (Hepatitis C virus [1]) of 22.5%.
